Test results: ChEMBL document CHEMBL4765374, “8-Alkynyl-3-nitroimidazopyridines display potent antitrypanosomal activity against both T. b. brucei and cruzi” (Eur J Med Chem, 2020)
≈ marks a conversion by molar mass, not a printed value.

Key:
[1] = Cytotoxicity against human HepG2 cells assessed as reduction in cell viability after 72 hrs by MTT assay; type: cell-based
Leishmania donovani [2] = test: Antileishmanial activity against Leishmania donovani MHOM/IN/00/DEVI promastigotes assessed as inhibition of metabolic activity measured after 72 hrs by MTT assay; type: functional, organism-based
Outline: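 L. donovani MHOM/IN/00/DEVI promastigotes grown in Schneider's medium with 20% FCS at 27 °C. Log-phase parasites at 10⁶/mL were exposed in duplicate to serial compound concentrations in DMSO (final <0.5%) for 72 h at 27 °C. MTT was added for 4 h and absorbance read at 570 nm. EC50 from non-linear regression, mean of at least three independent experiments.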

[3] = Selectivity index, ratio of CC50 for cytotoxicity against human HepG2 cells to EC50 for antileishmanial activity against Leishmania donovani MHOM/IN/00/DEVI promastigotes; type: toxicity, cell-based; settings: read-out: Selectivity Index
[4] = system: Trypanosoma brucei brucei; test: […] activity against Trypanosoma brucei brucei AnTat 1.9 measured after 74 hrs by Alamar blue assay; type: functional, organism-based; settings: AnTat 1.9, 74 h
Outline: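 Bloodstream T. b. brucei AnTat 1.9 grown at 37 °C, 5% CO₂ in MEM with Earle's salts plus mercaptoethanol, L-cysteine, bathocuproine sulfate and 20% heat-inactivated horse serum. Seeded at 2000 parasites/100 µL and exposed in duplicate to compounds in DMSO for 69 h. Alamar Blue then added for 5 h, fluorescence read at ex 530/em 590 nm. EC50 by nonlinear regression from three independent experiments.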

[5] = Selectivity index, ratio of CC50 for human HepG2 cells to EC50 for Trypanosoma brucei brucei AnTat 1.9; type: toxicity; settings: read-out: Selectivity Index
Trypanosoma cruzi = test: Antitrypanosomal activity against Trypanosoma cruzi trypomastigotes infected in African green monkey Vero cells incubated for 120 hrs measured on day 6 cells followed by trypomastigotes release by haemocytometer-based light microscopy; type: functional, organism-based
Outline: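 Vero cells, grown 2 days, were infected with T. cruzi CL Brener trypomastigotes at 3:1 parasites to host cells. After 24 h, free parasites were washed off and compounds added (0.1 to 25 µM, 2 to 4-fold dilutions) for 120 h at 37 °C. Trypomastigotes released into the medium by day 6 were pelleted and counted by haemocytometer. EC50 by non-linear regression; two independent experiments, each in triplicate.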

THP-1 = test: Cytotoxicity against human THP-1 cells assessed as reduction in cell viability after 72 hrs by MTT assay; type: functional
Outline: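 THP-1 cells at 5×10⁴ cells/mL in complete RPMI were exposed in duplicate to compounds in DMSO (final <0.5%) for 72 h at 37 °C. MTT at 0.5 mg/mL for 2 h, formazan dissolved in DMSO, absorbance read at 570 nm with 630 nm reference. CC50 from the dose-response curve, mean of three independent experiments.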

Leishmania donovani [6] = test: Antileishmanial activity against wild type Leishmania donovani BOB (MHOM/SD/62/1S-CL2D) promastigotes incubated for 72 hrs by resazurin dye based assay; type: functional, organism-based
Outline: (§1)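 Clonal L. donovani LdBOB promastigotes grown at 26 °C in modified M199; NTR1- and NTR2-overexpressing lines maintained with nourseothricin (100 µg/mL). Triplicate 10 mL cultures seeded at 5×10^4 parasites/mL with drug for 72 h; 200 µL aliquots then given 50 µM resazurin, fluorescence (ex 528/em 590 nm) after 4 h more. EC50 from slope-factor equation; experiments repeated at least twice, mean plus standard deviation.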

Leishmania donovani [7] = test: Antileishmanial activity against Leishmania donovani BOB (MHOM/SD/62/1S-CL2D) promastigotes overexpressing NTR1 incubated for 72 hrs by resazurin dye based assay; type: functional, organism-based; outline: as §1
Leishmania donovani [8] = test: Antileishmanial activity against Leishmania donovani BOB (MHOM/SD/62/1S-CL2D) promastigotes overexpressing NTR2 incubated for 72 hrs by resazurin dye based assay; type: functional, organism-based; outline: as §1
[9] = system: Trypanosoma brucei brucei; test: Antitrypanosomal activity against bloodstream form of wild type Trypanosoma brucei brucei S427 trypomastigotes incubated for 72 hrs; type: functional, organism-based; settings: S427, 72 h
Outline: (§2)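 Bloodstream-form T. brucei 'single marker' S427 cultured at 37 °C in HMI9-T with 2.5 µg/mL G418. The NTR1-overexpressing line was kept with 2.5 µg/mL phleomycin and induced with 1 µg/mL tetracycline 48 h before testing. Triplicate cultures seeded at 1×10^5 cells/mL with inhibitor. Cell densities counted after 72 h. EC50 from slope-factor equation.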

[10] = system: Trypanosoma brucei brucei; test: Antitrypanosomal activity against bloodstream form of Trypanosoma brucei brucei S427 trypomastigotes overexpressing NTR incubated for 72 hrs; type: functional, organism-based; settings: S427, 72 h; outline: as §2
[11] = Thermodynamic solubility of the compound in phosphate buffer at pH 7.4 by shake flask method; type: physicochemical; settings: read-out: Therm_solubility
Outline: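 Miniaturized shake-flask method: a 20 mM DMSO stock was diluted into phosphate buffer pH 7.4 (n=3), sonicated and shaken for 24 h at room temperature, then centrifuged. Supernatant was mixed 1:1 with acetonitrile and quantified by UV spectrophotometry at the compound's λmax against a calibration curve.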

Albumin = Albumin (Homo sapiens, UniProt P02768); test: Protein binding to human albumin by LC-MS analysis; type: ADME; settings: read-out: PB (converted)
Sequence of Albumin (P02768 whole entry): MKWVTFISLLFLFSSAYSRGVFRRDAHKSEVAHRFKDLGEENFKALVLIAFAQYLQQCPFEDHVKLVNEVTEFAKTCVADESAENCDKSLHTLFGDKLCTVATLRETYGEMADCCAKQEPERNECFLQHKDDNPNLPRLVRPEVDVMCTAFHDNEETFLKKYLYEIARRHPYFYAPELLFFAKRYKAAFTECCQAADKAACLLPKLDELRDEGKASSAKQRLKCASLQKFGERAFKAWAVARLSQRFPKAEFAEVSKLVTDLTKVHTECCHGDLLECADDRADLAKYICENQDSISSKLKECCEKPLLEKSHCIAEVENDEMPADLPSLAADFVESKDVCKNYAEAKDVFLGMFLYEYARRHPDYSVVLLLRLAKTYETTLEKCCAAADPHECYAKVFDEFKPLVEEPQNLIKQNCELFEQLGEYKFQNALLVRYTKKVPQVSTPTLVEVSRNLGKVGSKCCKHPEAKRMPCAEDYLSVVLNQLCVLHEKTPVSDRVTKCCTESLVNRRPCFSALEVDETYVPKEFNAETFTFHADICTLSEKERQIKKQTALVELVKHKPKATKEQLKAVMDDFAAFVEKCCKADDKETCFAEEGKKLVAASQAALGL
Outline: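 Plasma spiked with compound was dialysed at 37 °C in triplicate against phosphate buffer pH 7.2 for 4 h at 300 rpm. Both compartments were sampled and quantified by LC-MS using propranolol as internal standard. Unbound fraction taken from the plasma and buffer peak ratios; recovery checked with a non-incubated spiked plasma.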

[12] = Microsomal stability in CD-1 mouse liver microsomes assessed as half life measured after 40 mins in presence of NADPH by LC-MS/MS analysis; type: ADME, Microsome
Outline: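 Female CD-1 mouse microsomes incubated in duplicate at 37 °C in 50 mM phosphate buffer, pH 7.4, with MgCl₂, NADP, glucose-6-phosphate and G6P dehydrogenase. […] Propranolol as reference.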

[13] = Effective permeability of the compound at pH 7.4 incubated for 4 hrs by PAMPA-BBB assay; type: ADME; settings: read-out: permeability
Outline: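 Compound diluted from a 20 mM DMSO stock to 100 µM in Prisma HT buffer pH 7.4 and placed in the donor wells. Acceptor membrane coated with BBB-1 lipid, with Brain Sink Buffer in the acceptor wells. Plates incubated 4 h at room temperature without stirring, then read by UV-visible spectra to give Pe. Corticosterone and theophylline served as high and low permeability standards; n=6.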

[14] = Cmax in Swiss albino mouse at 100 mg/kg, po; type: ADME, organism-based; set-up: route oral, dose 100 mg/kg; settings: in vivo
Outline: (§3)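 Female Swiss mice, 8 weeks, 30-32 g, given a single oral gavage at 100 mg/kg as a suspension in 5% Tween 80/95% carboxymethylcellulose 0.5% in water. Blood (100 µL) was extracted with ACN containing ornidazole as internal standard plus QuEChERS salts, then quantified by positive-ESI LC-MS/MS on a C8 column against whole-blood calibration standards (5 to 1,000 ng/mL).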

[15] = Tmax in Swiss albino mouse at 100 mg/kg, po; type: ADME, organism-based; settings: in vivo; outline: as §3
[16] = Half life in Swiss albino mouse plasma at 100 mg/kg, po; type: ADME, organism-based; outline: as §3
[17] = AUC (0 to infinity) in Swiss albino mouse at 100 mg/kg, po; type: ADME, organism-based; set-up: time infinity, route oral, dose 100 mg/kg; settings: in vivo; outline: as §3
[18] = Clearance in Swiss albino mouse at 100 mg/kg, po; type: ADME, organism-based; settings: in vivo; outline: as §3
[19] = Genotoxicity in Salmonella typhimurium at 0.25 mM incubated for 48 hrs by Ames test; type: toxicity; settings: salmonella enterica subsp. enterica serovar typhimurium, 250 µM
Outline: (§4)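 Liquid pre-incubation Ames test using S. typhimurium TA97a, TA98, TA100 and TA102 grown overnight in nutrient broth. Cultures were incubated with compound (5-50 mM DMSO stock) and 4% S9 mix for 1 h at 37 °C, then plated in top agar on minimal agar for 48 h at 37 °C in the dark, in duplicate. Positive result: a two-fold rise in revertants over the spontaneous count. Benzo[a]pyrene with S9 as positive control.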

[20] = Genotoxicity in Salmonella typhimurium at 2.5 mM incubated for 48 hrs by Ames test; type: toxicity; settings: salmonella enterica subsp. enterica serovar typhimurium, 2500 µM; outline: as §4
HepG2 = test: Genotoxicity in human HepG2 cells assessed as induction of DNA damage at 20 to 30 uM incubated for 2 to 72 hrs by alkaline comet assay; type: toxicity, cell-based; settings: hepg2, 30 µM, dose lower 20 µM, time lower 2 hrs, dose upper 30 µM, time upper 72 hrs
Outline: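 HepG2 cells exposed for 2 or 72 h at 20 or 30 µM, then trypsinized and embedded in 0.7% low-melting agarose. Lysis 18 h at 4 °C, pH 10; alkaline electrophoresis (pH >13) for 24 min at 0.8 V/cm. Gels stained with SYBR Gold and imaged. % tail DNA is the median of 50 cells per deposit, three deposits per sample.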

[21] = Solubility of the compound in aqueous medium at highest dose; type: physicochemical; settings: buffer

O=[N+]([O-])c1c(CS(=O)(=O)c2ccccc2)nc2c(C#CCCO)cc(Cl)cn12
CC50 at 72 h [1]: > 125000 nM
EC50 (Leishmania donovani [2]): 7400 nM
selectivity ratio [3]: > 16.9
EC50 [4]: 70 nM
selectivity ratio [5]: > 1790
EC50 (Trypanosoma cruzi): 1200 nM
CC50 (THP-1): > 100000 nM
EC50 (Leishmania donovani [6]): 21400 nM
EC50 (Leishmania donovani [7]): 500 nM
EC50 (Leishmania donovani [8]): 24500 nM
EC50 [9]: 124 nM
EC50 [10]: 26.5 nM
solubility thermodynamic [11]: 70.7 µM (≈ 29.7 µg/mL)
fraction unbound (Albumin): 0.015
half-life [12]: 16 min
Papp at 4 h [13]: 34.6 ×10⁻⁶ cm/s
Cmax [14]: 394 ng/mL
Tmax [15]: 49.8 min
half-life [16]: 601 min
AUC(0-inf) [17]: 1430 ng·h/mL
CL/F [18]: 0.0407 mL/min
Activity [19]: Toxic
Activity [20]: Toxic
Activity (HepG2): Non-Toxic
solubility [21]: Insoluble
